High-throughput results from PubChem.
NPY Y2 blocker – antagonists of human neuropeptide Y receptor Y2; NPY-Y2 expressing cells, antagonist mode; inhibition, % at 2.7 µM; 140,000 compounds, 0.99% hits; AID 793; in the data active = inhibition above about 17%
Target sequence (P49146 whole entry, looked up): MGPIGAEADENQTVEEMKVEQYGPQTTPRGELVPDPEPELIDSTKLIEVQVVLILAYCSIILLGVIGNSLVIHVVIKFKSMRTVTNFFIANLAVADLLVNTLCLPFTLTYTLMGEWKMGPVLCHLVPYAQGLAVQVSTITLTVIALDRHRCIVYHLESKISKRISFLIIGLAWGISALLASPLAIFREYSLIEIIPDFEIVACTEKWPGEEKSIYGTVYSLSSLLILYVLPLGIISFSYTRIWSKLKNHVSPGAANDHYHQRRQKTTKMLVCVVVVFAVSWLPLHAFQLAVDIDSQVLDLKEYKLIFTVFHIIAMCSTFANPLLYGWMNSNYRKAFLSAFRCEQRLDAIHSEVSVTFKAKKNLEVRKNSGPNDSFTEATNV
NPY1 pot ag – potentiators or agonists of human neuropeptide Y receptor Y1 | P25929 | NPY-Y1 expressing cells, potentiator/agonist activation | activation, % at 3.6 µM | 220,000 compounds, 0.37% hits | AID 1304; in the data active = activation above about 33%, passing the limit was not always enough;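 note: cells stimulated with NPY at EC10 then isoproterenol at EC100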
PGE2 EP2 inh – blocks the human prostaglandin E2 receptor EP2; P43116; C6 glioma cells expressing human EP2, cAMP TR-FRET; cells stimulated with saturating PGE2; inhibition, % at 25 µM; 260,000 compounds, 0.52% hits; AID 1422;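 active = percent inhibition above 40 after rounding to a whole number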;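 note: rat C6 glioma host cells with rolipram phosphodiesterase inhibitor present; the protocol text gives 20 µM as final concentration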
NPY-Y1 antag – blocks the human neuropeptide Y Y1 receptor; HEK293-CNG Y1 cells, membrane potential fluorescence; NPY at EC95, then isoproterenol; 200,000 compounds, 1% hits; AID 1040; inhibition, % at 3.6 µM;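 active = inhibition above the campaign mean inhibition of all tested compounds plus 3 SD, cut at about 20% in these data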
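Material: HEK293 Y1/CNG channel cell line; also added: NPY (25 nM), isoproterenol (1 µM), Ro 20-1724 (25 µM); doses: one concentration, 3.6 µM, in 0.4% DMSO; schedule: compound incubation 1 h at room temperature, readout 45 min post-stimulation; technique: membrane potential fluorescence; measure: fluorescence ratio normalized to % inhibition between controls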
EP2 mod – EP2 receptor (human) modulation; P43116; EP2-expressing cells, cAMP HTRF FRET, PGE2 co-stimulation; induction, % at 25 µM; 260,000 compounds, 0.83% hits;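 active = compounds whose cAMP rise, as percent of the full-agonist control response, exceeds 60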;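 note: rat C6 glioma line stably carrying human EP2 under a CMV promoter; the protocol text gives 20 µM as final concentration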
NPY-Y2 PAM-ag – potentiators or agonists of human neuropeptide Y receptor Y2; P49146; cells expressing NPY-Y2, potentiator/agonist read-out; activation, % at 3.6 µM; 220,000 compounds, 0.45% hits; AID 1359; in the data active = activation above about 27%;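 note: cells stimulated with NPY near EC25 plus isoproterenol at EC100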
EP2 confirm – EP2 receptor cAMP induction, counter-screens negative. shares compounds with EP2 mod. C6 glioma EP2 cells, cAMP HTRF induction; plus low (about EC15) PGE2 agonist. calls only at 20 µM (by protocol). 1,300 compounds, 47% hits. AID 1080;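 active = cAMP induction above 50% in the main assay while under 30% in all four parallel counter assays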;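 note: rat C6 glioma cells stably expressing human EP2 receptor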
A number is an active result; 0 = inactive; - = no result given; + = active, no number. This is a sample that favours compounds with a hit; in the whole collection about 2.8% have one here.

SMILES	NPY Y2 blocker	NPY1 pot ag	PGE2 EP2 inh	NPY-Y1 antag	EP2 mod	NPY-Y2 PAM-ag	EP2 confirm
COc1ncnc2c1oc1nc(CC(C)C)c3c(c12)CCCC3	0	0	0	0	68	0	+
Cc1ccc(N/C(C(Cl)=C(Cl)Cl)=C(/Cl)[N+](=O)[O-])c(C)c1	0	0	0	0	73	0	+
COc1cc2nc(SCc3ccc(F)cc3)n(Cc3cccs3)c(=N)c2cc1OC	0	0	0	0	0	0	-
CCOc1ccccc1Cn1c(=O)sc2ccccc21	-	0	0	0	83	0	+
COc1ccc(C2(NC(=O)c3cc(C(C)(C)C)nn3C)CCCCC2)cc1	-	-	0	-	0	-	-
CCS(=O)(=O)N1CCN(S(=O)(=O)c2ccc(C)c(Cl)c2)CC1	-	-	0	-	0	-	-
Cc1cc(C)c(OCC(=O)NCc2cccnc2)c(Cl)c1	-	-	0	-	0	-	-
COc1ccc(-c2cc(-c3ccccc3O)[nH]n2)cc1OC	0	0	0	0	0	0	-
CC1CN(c2nc3ccccc3cc2-c2ccccc2)CC(C)O1 (centres undefined)	-	0	0	0	67	0	+
CC1CCC(C(C)C)C(OC(=O)COC(=O)c2ccc(=O)[nH]c2)C1 (centres undefined)	0	0	0	0	66	0	0
COc1ccccc1-n1c(-c2ccccc2)c[nH]c1=S	-	0	0	0	0	0	-
CSc1nc(-c2ccco2)nn1S(=O)(=O)c1ccc(C)cc1	0	0	0	0	0	0	-
COc1cccc(OCc2nnc(SCC(=O)N3CCCC(C)C3)n2C)c1 (centres undefined)	-	-	0	-	0	-	-
Cc1cc(C)c2[nH]c(C(=O)NCc3nc(-c4ccccc4)no3)c(C)c2c1	-	-	0	-	0	-	-
CCCCOc1ccccc1NC(=O)c1ccco1	0	0	0	0	0	0	-
S=c1[nH]nc(-c2ccco2)n1/N=C/c1ccc(Cl)cc1Cl	0	0	0	0	78	0	+
CCOC(=O)c1c(-c2ccc(F)cc2)csc1NC(=O)C(C)C	-	-	0	-	0	-	-
NS(=O)(=O)c1ccc(N=C2C(=O)Nc3ccccc32)cc1	-	0	0	-	0	0	-
CCOC(=O)CCCCCCCCCCCCC1C=CCC1 (centres undefined)	-	-	0	-	0	-	+
CCCn1cnc2scc(-c3ccc(Cl)cc3)c2c1=O	-	-	0	-	0	-	-
c1ccc(CCc2ccccc2-c2nc(-c3ccccn3)no2)cc1	0	0	0	0	101	0	+
O=C1/C(=C\c2cccnc2)Sc2ccccc21	0	0	0	0	0	0	-
O=C(CN(c1cccc(C(F)(F)F)c1)S(=O)(=O)c1ccc(Cl)c([N+](=O)[O-])c1)NCc1ccccc1Cl	0	0	0	0	0	0	-
CN(C)/C=C1\C(=O)ON=C1c1ccccc1	-	0	0	0	0	0	-
N#Cc1cn(-c2ccccc2)nc1-c1cc2ccccc2oc1=O	0	0	0	0	65	0	0
SMILES	NPY Y2 blocker	NPY1 pot ag	PGE2 EP2 inh	NPY-Y1 antag	EP2 mod	NPY-Y2 PAM-ag	EP2 confirm
CCCCCOC(=O)c1[nH]c2c(c1C)C(=O)C(C(=O)OC)C(C)C2 (centres undefined)	0	0	0	0	91	0	+
CC(Sc1nnc(-c2ccc(F)cc2)o1)C(=O)Nc1ccc(Br)cc1 (centres undefined)	-	-	0	-	0	-	-
Cc1oc2ccccc2c1CN(CCN(C)C)Cc1cccs1	-	-	0	-	0	-	-
Cc1ccc(Cn2ccc(=O)c(OCc3c(Cl)cccc3Cl)c2C)cc1	0	0	0	0	67	0	+
Cc1cc(C)c2sc(N(CCN(C)C)C(=O)c3c(F)cccc3F)nc2c1	-	0	0	0	0	0	-
CCOC(=O)c1c(NC(=O)c2ccco2)sc2c1CCCCC2	0	0	0	0	79	0	+
CCc1ccccc1NC(=O)c1sc2cc(C)ccc2c1Cl	-	-	0	-	0	-	-
CCOC(=O)c1c(NC(=O)C2CC2)sc(C)c1CC	0	0	0	0	0	0	-
CCOc1ccc(OCC)c(NC(=O)CN2CCN(c3cc(C)ccc3C)CC2)c1	0	0	0	0	78	0	+
